Experimental data from different studies.
Compare with care: the assays were run in different laboratories.
DHODH: Dihydroorotate dehydrogenase (quinone), mitochondrial (DHODH, Homo sapiens, UniProt Q02127)
SCTR: Secretin receptor (SCTR, Homo sapiens, UniProt P47872)
PIK3CG: Phosphatidylinositol 4,5-bisphosphate 3-kinase catalytic subunit gamma isoform (PIK3CG, Homo sapiens, UniProt P48736)

Compound | target | test | endpoint | result
O=C(/C=C/c1ccc(O)c(O)c1)O[C@@H]1C[C@](O)(C(=O)O)C[C@@H](O)[C@H]1O | Prostaglandin G/H synthase 2 (PTGS2, Homo sapiens, UniProt P35354) | enzyme activity, inhibitor, fluorescence | IC50 | 30000 nM
CC[C@@](O)(c1cnc(C(F)(F)F)c(Cl)c1)c1c2ncn(C3CC3)c(=O)c2nn1C | DHODH | enzyme activity, inhibitor, absorbance | IC50 | 4000 to 6000 nM
CC1=NN(/C(=N\c2ccccc2F)Nc2nnc(C)s2)C(c2ccc(C)cc2)S1 (centres unmarked) | SCTR | cAMP, agonist, TR-FRET | EC50 | 19800 nM
Cc1c(C(=O)OC2CC2)nn(C)c1Cc1ccc(C(F)(F)F)nc1 | DHODH | enzyme activity, inhibitor | IC50 | > 100000 nM
CC1=NN(/C(=N/c2nnc(C)s2)Nc2ccc(C)c(C)c2)C(c2ccc(-c3ccccc3)cc2)S1 (centres unmarked) | SCTR | cAMP, agonist, TR-FRET | EC50 | 700 nM
COc1cc2ncnc(Nc3ccc4c(c3)/C(=C/c3cccc(Cl)c3)C(=O)N4C)c2cc1OC | PIK3CG | enzyme activity, inhibitor, ADP detection | IC50 | 197 nM
CC(=O)N(CC#Cc1cccc(C(N)=O)c1)C[C@H]1C[C@@H](n2ccc3c(Cl)ncnc32)[C@H](O)[C@@H]1O | Serine hydroxymethyltransferase, mitochondrial (SHMT2, Homo sapiens, UniProt P34897) | binding, MST | Kd | 2110 nM
CCCc1ccc(/N=C(/Nc2nnc(C)s2)N2N=C(C)SC2c2ccc(C)cc2)cc1 (centres unmarked) | SCTR | cAMP, agonist, TR-FRET | EC50 | > 50000 nM
Cc1nc(Nc2ccc3c(c2)/C(=C/c2ccccc2)C(=O)N3C)c2ccccc2n1 | PIK3CG | enzyme activity, inhibitor, ADP detection | IC50 | 113 nM
CCn1cc(C)c2c(C(O)c3ccc(Cl)c(F)c3)n(C)nc2c1=O (centres unmarked) | DHODH | enzyme activity, inhibitor | IC50 | > 100000 nM
Cc1nc(N(C)c2ccc3c(c2)/C(=C/c2ccccc2Cl)C(=O)N3C)c2ccccc2n1 | PIK3CG | enzyme activity, inhibitor, ADP detection | IC50 | 105 nM
CCn1ccc2c(Cc3ccc(C(F)(F)F)nc3)n(C)nc2c1=O | DHODH | enzyme activity, inhibitor, absorbance | IC50 | > 100000 nM
Cc1nc(Nc2ccc3c(c2)C(C)(C)C(=O)N3)c2ccccc2n1 | PIK3CG | enzyme activity, inhibitor, ADP detection | IC50 | 134 nM
CC1=NN(/C(=N/c2nnc(C)s2)Nc2ccc(C)c(C)c2)C(c2ccc(-c3cccc(C(F)(F)F)c3)cc2)S1 (centres unmarked) | SCTR | cAMP, agonist, TR-FRET | EC50 | 500 nM
Cc1nc(Nc2ccc3c(c2)C(C)(C)C(=O)N3C)c2ccccc2n1 | PIK3CG | enzyme activity, inhibitor, ADP detection | IC50 | 389 nM
Cn1nc2c(=O)n(C3CC3)nc(C3CC3)c2c1Cc1ccc(C(F)(F)F)c(F)c1 | DHODH | enzyme activity, inhibitor | IC50 | 2300 nM
Cc1cc([C@@H](C)Nc2ccccc2C(=O)O)c2nc(N3CCC(F)(F)CC3)c(C#N)c(=O)n2c1 | PIK3CG | enzyme activity, inhibitor, ADP detection | IC50 | > 10000 nM
